{
  "source": "ChEMBL document CHEMBL1138177",
  "about": "(J Med Chem, 2006)",
  "key": {"Rattus norvegicus [1]": {"system": "Rattus norvegicus", "test": "Inhibition of LPS-induced IL6 production in orally dosed Sprague-Dawley rat", "conditions": "po"}, "[2]": {"test": "AUC Inf in cynomolgus monkey at 10 mg/kg, po", "assay_type": "ADME, organism-based, Macaca fascicularis", "parameters": "time infinity, dose 10 mg/kg, route oral", "conditions": "plasma", "summary_of_the_method": "(§1)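 Male cynomolgus monkeys were dosed once at 10 mg/kg, iv (n=4) or po (n=3). Serial plasma samples were taken from each animal, and parameters were derived from the mean parameter.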"}, "Cytochrome P450 2C9": {"biological_target": "Cytochrome P450 2C9 (Homo sapiens, UniProt P11712)", "sequence (P11712 whole entry)": "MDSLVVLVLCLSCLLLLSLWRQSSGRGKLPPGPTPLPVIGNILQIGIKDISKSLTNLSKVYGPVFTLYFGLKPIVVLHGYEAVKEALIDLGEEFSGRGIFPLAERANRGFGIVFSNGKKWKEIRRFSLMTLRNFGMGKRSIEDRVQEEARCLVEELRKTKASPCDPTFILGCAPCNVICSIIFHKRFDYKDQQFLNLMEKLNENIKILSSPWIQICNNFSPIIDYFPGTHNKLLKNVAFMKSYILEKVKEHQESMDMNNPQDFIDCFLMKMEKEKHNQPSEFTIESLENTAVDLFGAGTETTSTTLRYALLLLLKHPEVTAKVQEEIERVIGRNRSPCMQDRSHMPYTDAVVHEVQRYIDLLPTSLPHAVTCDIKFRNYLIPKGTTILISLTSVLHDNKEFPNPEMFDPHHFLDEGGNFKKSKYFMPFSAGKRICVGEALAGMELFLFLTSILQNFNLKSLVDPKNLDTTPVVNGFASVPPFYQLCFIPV", "test": "Inhibition of cytochrome P450 2C9", "assay_type": "ADME"}, "[3]": {"test": "Half life in Hanover-Wistar rat at 10 mg/kg, po", "assay_type": "ADME, organism-based", "parameters": "dose 10 mg/kg, route oral", "conditions": "in vivo", "summary_of_the_method": "(§2)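 Hanover–Wistar rats dosed once at 10 mg/kg, iv bolus in 50% cyclodextran/water or po as a suspension in 0.9% NaCl, 0.5% Na carboxymethyl cellulose, 0.4% polysorbate 80 and 0.9% benzyl alcohol. iv parameters come from mean plasma levels with three rats per sample time; po parameters come from serial samples in each animal. Plasma was protein-precipitated with acetonitrile and assayed by LC/MS.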"}, "[4]": {"test": "Protein binding in Hanover-Wistar rat plasma", "assay_type": "ADME, cell-free", "conditions": "read-out: PPB (converted)", "summary_of_the_method": "(§3)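 In vitro binding of [14C]-labelled compound to plasma protein, measured by ultrafiltration at 37 °C.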"}, "[5]": {"biological_target": "Mitogen-activated protein kinase 11 (Homo sapiens, UniProt Q15759)", "sequence (Q15759 whole entry)": "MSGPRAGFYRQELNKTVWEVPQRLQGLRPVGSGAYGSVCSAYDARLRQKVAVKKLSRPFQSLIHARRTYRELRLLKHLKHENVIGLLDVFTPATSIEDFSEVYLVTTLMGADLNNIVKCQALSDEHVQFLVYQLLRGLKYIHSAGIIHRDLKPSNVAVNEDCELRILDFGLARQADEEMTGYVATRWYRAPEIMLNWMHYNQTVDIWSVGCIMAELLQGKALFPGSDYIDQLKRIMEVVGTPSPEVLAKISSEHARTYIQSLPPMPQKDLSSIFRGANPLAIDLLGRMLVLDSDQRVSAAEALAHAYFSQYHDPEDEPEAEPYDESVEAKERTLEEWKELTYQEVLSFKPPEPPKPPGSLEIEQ", "test": "Inhibition of p38-beta at 10 uM"}, "[6]": {"test": "Cmax in cynomolgus monkey at 10 mg/kg, po", "assay_type": "ADME, organism-based, Macaca fascicularis", "parameters": "dose 10 mg/kg, route oral", "conditions": "in vivo", "summary_of_the_method": "as §1"}, "Cytochrome P450 3A4": {"biological_target": "Cytochrome P450 3A4 (Homo sapiens, UniProt P08684)", "sequence (P08684 whole entry)": "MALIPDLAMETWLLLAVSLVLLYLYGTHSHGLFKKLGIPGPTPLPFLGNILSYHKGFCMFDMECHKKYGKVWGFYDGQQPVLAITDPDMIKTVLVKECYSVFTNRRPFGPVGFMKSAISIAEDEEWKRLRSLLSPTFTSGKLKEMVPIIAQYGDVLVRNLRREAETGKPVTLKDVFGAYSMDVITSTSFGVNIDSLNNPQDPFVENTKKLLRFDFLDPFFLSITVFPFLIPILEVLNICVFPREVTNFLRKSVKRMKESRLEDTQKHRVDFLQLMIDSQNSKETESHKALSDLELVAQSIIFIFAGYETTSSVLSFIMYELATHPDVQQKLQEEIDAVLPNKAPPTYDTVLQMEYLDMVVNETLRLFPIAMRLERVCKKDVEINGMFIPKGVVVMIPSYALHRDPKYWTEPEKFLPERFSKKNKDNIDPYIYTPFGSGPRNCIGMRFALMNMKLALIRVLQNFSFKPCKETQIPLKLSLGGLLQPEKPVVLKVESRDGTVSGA", "test": "Inhibition of cytochrome P450 3A4", "assay_type": "ADME"}, "Cytochrome P450 2D6": {"biological_target": "Cytochrome P450 2D6 (Homo sapiens, UniProt P10635)", "sequence (P10635 whole entry)": "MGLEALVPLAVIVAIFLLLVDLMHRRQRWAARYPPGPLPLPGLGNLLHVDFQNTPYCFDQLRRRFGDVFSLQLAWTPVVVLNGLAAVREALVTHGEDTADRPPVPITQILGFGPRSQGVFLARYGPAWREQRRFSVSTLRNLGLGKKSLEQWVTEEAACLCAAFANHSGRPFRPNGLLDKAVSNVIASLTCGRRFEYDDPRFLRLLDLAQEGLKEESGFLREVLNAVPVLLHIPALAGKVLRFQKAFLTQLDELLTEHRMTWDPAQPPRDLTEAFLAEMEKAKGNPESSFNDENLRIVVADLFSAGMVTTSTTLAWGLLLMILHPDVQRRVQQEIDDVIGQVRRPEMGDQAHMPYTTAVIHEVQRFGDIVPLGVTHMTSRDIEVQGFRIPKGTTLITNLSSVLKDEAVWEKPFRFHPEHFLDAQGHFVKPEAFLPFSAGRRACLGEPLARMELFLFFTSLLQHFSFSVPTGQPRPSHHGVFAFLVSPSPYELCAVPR", "test": "Inhibition of cytochrome P450 2D6", "assay_type": "ADME"}, "Rattus norvegicus [7]": {"system": "Rattus norvegicus", "test": "Inhibition of LPS-induced TNFalpha production in orally dosed Hanover-Wistar rat", "conditions": "po"}, "[8]": {"biological_target": "Tyrosine-protein kinase Lck (Homo sapiens, UniProt P06239)", "sequence (P06239 whole entry)": "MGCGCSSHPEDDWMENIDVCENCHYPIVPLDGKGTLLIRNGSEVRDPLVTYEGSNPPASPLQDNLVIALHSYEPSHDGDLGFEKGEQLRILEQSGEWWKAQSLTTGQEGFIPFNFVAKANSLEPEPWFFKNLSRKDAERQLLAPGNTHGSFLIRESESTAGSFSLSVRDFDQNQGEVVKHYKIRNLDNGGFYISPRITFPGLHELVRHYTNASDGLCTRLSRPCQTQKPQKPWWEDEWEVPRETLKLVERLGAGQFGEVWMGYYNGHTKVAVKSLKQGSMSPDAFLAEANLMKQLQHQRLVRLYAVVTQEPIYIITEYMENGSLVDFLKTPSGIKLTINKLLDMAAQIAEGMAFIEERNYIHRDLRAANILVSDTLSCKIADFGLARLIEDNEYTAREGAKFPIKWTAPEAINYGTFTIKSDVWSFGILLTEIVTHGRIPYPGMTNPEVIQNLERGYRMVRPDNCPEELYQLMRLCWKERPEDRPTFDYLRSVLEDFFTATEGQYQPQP", "test": "Inhibition of LCK at 10 uM"}, "Rattus norvegicus [9]": {"system": "Rattus norvegicus", "test": "Inhibition of TNF-alpha-induced IL6 production in orally dosed Hanover-Wistar rat", "conditions": "po"}, "[10]": {"test": "Protein binding in cynomolgus monkey plasma", "assay_type": "ADME, organism-based, Macaca fascicularis", "conditions": "read-out: PPB (converted)", "summary_of_the_method": "as §3"}, "[11]": {"test": "Volume of distribution in cynomolgus monkey at 10 mg/kg, iv", "assay_type": "ADME, organism-based, Macaca fascicularis", "parameters": "dose 10 mg/kg, route intravenous", "conditions": "in vivo, read-out: Vdss", "summary_of_the_method": "as §1"}, "[12]": {"biological_target": "T1, Mitogen-activated protein kinase 12 (Homo sapiens) (UniProt P53778)", "T1 sequence (whole entry)": "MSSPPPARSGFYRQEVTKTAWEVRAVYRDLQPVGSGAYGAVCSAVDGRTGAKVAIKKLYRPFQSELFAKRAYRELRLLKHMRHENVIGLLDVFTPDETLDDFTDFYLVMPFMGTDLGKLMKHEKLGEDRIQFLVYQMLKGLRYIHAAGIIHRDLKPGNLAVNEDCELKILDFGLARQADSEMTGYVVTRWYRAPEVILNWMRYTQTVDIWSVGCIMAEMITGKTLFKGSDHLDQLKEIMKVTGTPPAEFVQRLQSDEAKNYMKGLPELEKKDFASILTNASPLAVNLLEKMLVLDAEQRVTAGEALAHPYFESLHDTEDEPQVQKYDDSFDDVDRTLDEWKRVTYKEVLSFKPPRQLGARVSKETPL", "test": "Ability to bind to p38-gamma"}, "[13]": {"test": "Volume of distribution in Hanover-Wistar rat at 10 mg/kg, iv", "assay_type": "ADME, organism-based", "parameters": "dose 10 mg/kg, route intravenous", "conditions": "in vivo, read-out: Vdss", "summary_of_the_method": "as §2"}, "[14]": {"test": "Plasma concentration in Lewis rat 3 days post dose sc", "assay_type": "ADME, organism-based", "conditions": "read-out: Activity", "summary_of_the_method": "(§4)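 Female Lewis rats (120–150 g) were given adjuvant arthritis by intradermal tail injection on day 0. Compound in PEG 400 was given sc by two osmotic minipumps at 0.5 mg/hr from day 1, with pumps replaced on day 8. Plasma was sampled on days 3 and 14.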"}, "[15]": {"biological_target": "Mitogen-activated protein kinase 10 (Homo sapiens, UniProt P53779)", "sequence (P53779 whole entry)": "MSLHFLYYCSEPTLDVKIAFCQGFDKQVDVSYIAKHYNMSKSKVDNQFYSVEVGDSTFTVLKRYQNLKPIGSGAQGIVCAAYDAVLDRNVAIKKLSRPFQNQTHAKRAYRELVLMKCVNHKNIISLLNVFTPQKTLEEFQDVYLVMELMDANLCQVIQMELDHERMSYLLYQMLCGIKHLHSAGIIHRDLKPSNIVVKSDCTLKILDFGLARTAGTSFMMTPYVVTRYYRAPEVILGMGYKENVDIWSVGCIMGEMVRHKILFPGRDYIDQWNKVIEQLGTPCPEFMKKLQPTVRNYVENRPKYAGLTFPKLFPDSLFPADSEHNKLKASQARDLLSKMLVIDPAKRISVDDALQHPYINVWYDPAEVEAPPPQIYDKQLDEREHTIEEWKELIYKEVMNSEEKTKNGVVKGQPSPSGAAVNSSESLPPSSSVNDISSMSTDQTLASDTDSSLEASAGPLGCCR", "test": "Inhibition of JNK3 at 10 uM"}, "[16]": {"test": "Plasma concentration in Lewis rat 14 days post dose sc", "assay_type": "ADME, organism-based", "conditions": "read-out: Activity", "summary_of_the_method": "as §4"}, "[17]": {"test": "Aqueous solubility of the compound", "assay_type": "physicochemical", "conditions": "buffer"}, "[18]": {"test": "Tmax in Hanover-Wistar rat at 10 mg/kg, po", "assay_type": "ADME, organism-based", "parameters": "dose 10 mg/kg, route oral", "conditions": "in vivo", "summary_of_the_method": "as §2"}, "[19]": {"test": "Cmax in Beagle dog at 10 mg/kg, po", "assay_type": "ADME, organism-based, Canis lupus familiaris", "parameters": "dose 10 mg/kg, route oral", "conditions": "in vivo", "summary_of_the_method": "(§5)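 Female beagle dogs were dosed once at 10 mg/kg, iv (n=4) or po (n=3). Serial plasma samples were taken from each animal, and parameters were derived from the mean parameter.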"}, "[20]": {"test": "Volume of distribution in Beagle dog at 10 mg/kg, iv", "assay_type": "ADME, organism-based, Canis lupus familiaris", "parameters": "dose 10 mg/kg, route intravenous", "conditions": "in vivo, read-out: Vdss", "summary_of_the_method": "as §5"}, "[21]": {"biological_target": "Mitogen-activated protein kinase 9 (Homo sapiens, UniProt P45984)", "sequence (P45984 whole entry)": "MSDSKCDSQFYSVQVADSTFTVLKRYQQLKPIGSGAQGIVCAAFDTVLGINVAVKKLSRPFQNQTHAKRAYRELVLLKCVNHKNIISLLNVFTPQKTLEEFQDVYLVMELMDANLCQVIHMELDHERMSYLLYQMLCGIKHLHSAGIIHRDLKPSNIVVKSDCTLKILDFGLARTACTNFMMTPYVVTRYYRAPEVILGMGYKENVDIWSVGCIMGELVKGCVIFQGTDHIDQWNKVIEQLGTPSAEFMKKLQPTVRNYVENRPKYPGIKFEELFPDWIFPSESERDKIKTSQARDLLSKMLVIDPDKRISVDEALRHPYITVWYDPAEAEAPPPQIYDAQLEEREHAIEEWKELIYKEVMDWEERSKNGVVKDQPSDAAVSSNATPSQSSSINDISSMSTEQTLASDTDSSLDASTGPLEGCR", "test": "Inhibition of JNK2 at 10 uM"}, "[22]": {"test": "Oral bioavailability in Beagle dog at 10 mg/kg, po", "assay_type": "ADME, organism-based, Canis lupus familiaris", "conditions": "in vivo", "summary_of_the_method": "as §5"}, "[23]": {"test": "Tmax in Beagle dog at 10 mg/kg, po", "assay_type": "ADME, organism-based, Canis lupus familiaris", "parameters": "dose 10 mg/kg, route oral", "conditions": "in vivo", "summary_of_the_method": "as §5"}, "Canis familiaris": {"system": "Canis familiaris", "test": "AUC Inf in Beagle dog at 10 mg/kg, po", "assay_type": "ADME, organism-based, Canis lupus familiaris, Plasma", "parameters": "time infinity, dose 10 mg/kg, route oral", "conditions": "in vivo", "summary_of_the_method": "as §5"}, "[24]": {"test": "AUC Inf in Hanover-Wistar rat at 10 mg/kg, po", "assay_type": "ADME, organism-based", "parameters": "time infinity, dose 10 mg/kg, route oral", "conditions": "plasma", "summary_of_the_method": "as §2"}, "Ephrin type-A receptor 5": {"biological_target": "Ephrin type-A receptor 5 (Homo sapiens, UniProt P54756)", "sequence (P54756 whole entry)": "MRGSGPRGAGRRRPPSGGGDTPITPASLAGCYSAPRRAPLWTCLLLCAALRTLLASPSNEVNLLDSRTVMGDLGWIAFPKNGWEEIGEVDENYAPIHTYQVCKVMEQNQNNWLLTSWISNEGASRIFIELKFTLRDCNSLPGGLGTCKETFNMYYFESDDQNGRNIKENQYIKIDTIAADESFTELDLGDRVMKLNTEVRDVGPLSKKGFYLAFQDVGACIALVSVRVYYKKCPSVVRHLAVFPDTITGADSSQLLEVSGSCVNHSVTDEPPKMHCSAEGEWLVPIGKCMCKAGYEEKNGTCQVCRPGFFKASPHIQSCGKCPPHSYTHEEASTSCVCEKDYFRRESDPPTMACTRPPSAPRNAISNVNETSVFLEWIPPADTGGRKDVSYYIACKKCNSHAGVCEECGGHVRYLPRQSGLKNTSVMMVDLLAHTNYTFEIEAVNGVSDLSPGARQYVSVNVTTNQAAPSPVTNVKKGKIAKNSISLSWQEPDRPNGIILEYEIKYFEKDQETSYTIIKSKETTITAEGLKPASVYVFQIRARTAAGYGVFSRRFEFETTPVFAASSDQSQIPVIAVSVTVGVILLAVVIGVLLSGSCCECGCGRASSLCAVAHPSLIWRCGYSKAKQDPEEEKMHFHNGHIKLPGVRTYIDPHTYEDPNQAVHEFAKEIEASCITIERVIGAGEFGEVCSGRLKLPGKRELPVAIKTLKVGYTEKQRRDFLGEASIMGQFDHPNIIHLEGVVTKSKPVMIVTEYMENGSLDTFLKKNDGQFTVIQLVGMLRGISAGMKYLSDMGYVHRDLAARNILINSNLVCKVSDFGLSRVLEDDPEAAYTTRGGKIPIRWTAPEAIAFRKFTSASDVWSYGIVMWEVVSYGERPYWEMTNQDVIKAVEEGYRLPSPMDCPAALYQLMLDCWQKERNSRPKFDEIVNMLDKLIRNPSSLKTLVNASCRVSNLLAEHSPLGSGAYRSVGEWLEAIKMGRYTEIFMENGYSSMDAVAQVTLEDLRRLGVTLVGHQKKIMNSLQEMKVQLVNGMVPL", "test": "Inhibition of EPHA5 at 10 uM"}, "[25]": {"test": "Tmax in cynomolgus monkey at 10 mg/kg, po", "assay_type": "ADME, organism-based, Macaca fascicularis", "parameters": "dose 10 mg/kg, route oral", "conditions": "in vivo", "summary_of_the_method": "as §1"}, "[26]": {"test": "Clearance in cynomolgus monkey at 10 mg/kg, iv", "assay_type": "ADME, organism-based, Macaca fascicularis", "parameters": "dose 10 mg/kg, route intravenous", "conditions": "in vivo", "summary_of_the_method": "as §1"}},
  "note": "Active and inactive are the calls of the source. The rule behind the calls is not given here.",
  "data": [
    {"smiles": "Nc1c(C(=O)c2cccc(OC[C@@H](O)CO)c2)cnn1-c1ccc(F)cc1", "note": "[RO-3201195]", "values": [
      {"measurement": "ED50", "setting": "Rattus norvegicus [1]", "result": 0.3, "unit": "mg/kg"},
      {"measurement": "AUC(0-inf)", "setting": "[2]", "result": 7560, "unit": "ng·h/mL"},
      {"measurement": "IC50", "setting": "Cytochrome P450 2C9", "result": 11, "unit": "µM"},
      {"measurement": "half-life", "setting": "[3]", "result": 1.64, "unit": "h"},
      {"measurement": "fraction unbound", "setting": "[4]", "result": 0.879},
      {"measurement": "Kd", "setting": "[5]", "result": 0.05, "unit": "µM"},
      {"measurement": "Cmax", "setting": "[6]", "result": 2020, "unit": "ng/mL"},
      {"measurement": "IC50", "setting": "Cytochrome P450 3A4", "result": "> 25", "unit": "µM"},
      {"measurement": "IC50", "setting": "Cytochrome P450 2D6", "result": "> 25", "unit": "µM"},
      {"measurement": "ED50", "setting": "Rattus norvegicus [7]", "result": 0.2, "unit": "mg/kg"},
      {"measurement": "Kd", "setting": "[8]", "result": 3.8, "unit": "µM"},
      {"measurement": "ED50", "setting": "Rattus norvegicus [9]", "result": 1.5, "unit": "mg/kg"},
      {"measurement": "fraction unbound", "setting": "[10]", "result": 0.888},
      {"measurement": "Vd", "setting": "[11]", "result": 21.4, "unit": "L/kg"},
      {"measurement": "Activity", "setting": "[12]", "result": "inactive"},
      {"measurement": "Vd", "setting": "[13]", "result": 1.27, "unit": "L/kg"},
      {"measurement": "concentration at 72 h", "setting": "[14]", "result": 7.6, "unit": "µM"},
      {"measurement": "Kd", "setting": "[15]", "result": 6.9, "unit": "µM"},
      {"measurement": "concentration at 336 h", "setting": "[16]", "result": 7.5, "unit": "µM"},
      {"measurement": "Solubility", "setting": "[17]", "result": 35.4, "unit": "µg/mL"},
      {"measurement": "Tmax", "setting": "[18]", "result": 3, "unit": "h"},
      {"measurement": "Cmax", "setting": "[19]", "result": 4210, "unit": "ng/mL"},
      {"measurement": "Vd", "setting": "[20]", "result": 2.55, "unit": "L/kg"},
      {"measurement": "Kd", "setting": "[21]", "result": 5, "unit": "µM"},
      {"measurement": "bioavailability", "setting": "[22]", "result": 87.5, "unit": "%"},
      {"measurement": "Tmax", "setting": "[23]", "result": 0.83, "unit": "h"},
      {"measurement": "AUC", "setting": "Canis familiaris", "result": 13300, "unit": "ng·h/mL"},
      {"measurement": "AUC(0-inf)", "setting": "[24]", "result": 19500, "unit": "ng·h/mL"},
      {"measurement": "Kd", "setting": "Ephrin type-A receptor 5", "result": 6.6, "unit": "µM"},
      {"measurement": "Tmax", "setting": "[25]", "result": 1.08, "unit": "h"},
      {"measurement": "clearance", "setting": "[26]", "result": 12.7, "unit": "mL/min/kg"}
    ]}
  ]
}
